ChEMBL document CHEMBL4257579, “Analogs of penfluridol as chemotherapeutic agents with reduced central nervous system activity” (Bioorg Med Chem Lett, 2018)

How the values were obtained:
[1] = Drug distribution in C57BL/6J mouse adipose tissue at 5 mg/kg, ip treated daily for 7 consecutive days measured after 24 hrs post last dose by LC/MS/MS analysis; assay type: ADME, organism-based; conditions: in vivo
Outline: (§1)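 Female C57BL6 mice dosed 5 mg/kg i.p. once daily for seven consecutive days; sacrificed 24 h after last injection, organs stored at −80 °C. Plasma, brain, lungs and adipose tissue analysed by LC-MS/MS for drug concentration (nM); n = 5.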

Mus musculus [2] = assay: Toxicity in C57BL/6J mouse assessed as amylase level at 5 mg/kg, ip treated daily for 7 consecutive days measured after 24 hrs post last dose […]; assay type: organism-based; conditions: in vivo
Outline: (§2)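 Female C57BL6 mice given 5 mg/kg i.p. daily for 7 days; blood taken at sacrifice 24 h after last dose for clinical chemistry panel: electrolytes, minerals, total protein, albumin, globulin, A/G ratio, BUN, ALT, AST, GLDH, cholestasis markers, ALP, bilirubin, amylase, creatine kinase.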

[3] = Drug distribution in C57BL/6J mouse brain at 5 mg/kg, ip treated daily for 7 consecutive days measured after 24 hrs post last dose by LC/MS/MS analysis; assay type: ADME, organism-based; conditions: in vivo; outline: as §1
Mus musculus [4] = assay: Toxicity in C57BL/6J mouse assessed as decrease in blood urea nitrogen level at 5 mg/kg, ip treated daily for 7 consecutive days measured after 24 hrs post last dose […]; conditions: in vivo
Mus musculus [5] = assay: Toxicity in C57BL/6J mouse assessed as effect on spleen weight at 5 mg/kg, ip treated daily for 7 consecutive days measured after 24 hrs post last dose; assay type: organism-based; conditions: in vivo
Outline: (§3)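 Female C57BL6 mice treated 5 mg/kg i.p. once daily for seven days; killed 24 h after final injection and organs collected and weighed.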

Mus musculus [6] = assay: Toxicity in C57BL/6J mouse assessed as effect on kidney weight at 5 mg/kg, ip treated daily for 7 consecutive days measured after 24 hrs post last dose; assay type: organism-based; conditions: in vivo; outline: as §3
Mus musculus [7] = assay: Toxicity in C57BL/6J mouse assessed as bilirubin level at 5 mg/kg, ip treated daily for 7 consecutive days measured after 24 hrs post last dose […]; assay type: organism-based; conditions: in vivo; outline: as §2
Mus musculus [8] = assay: Toxicity in C57BL/6J mouse assessed as electrolytes level at 5 mg/kg, ip treated daily for 7 consecutive days measured after 24 hrs post last dose […]; assay type: organism-based; conditions: in vivo; outline: as §2
Mus musculus [9] = assay: Toxicity in C57BL/6J mouse assessed as alanine aminotransferase level at 5 mg/kg, ip treated daily for 7 consecutive days measured after 24 hrs post last dose […]; assay type: organism-based; conditions: in vivo; outline: as §2
Mus musculus [10] = assay: Toxicity in C57BL/6J mouse assessed as globulin level at 5 mg/kg, ip treated daily for 7 consecutive days measured after 24 hrs post last dose […]; assay type: organism-based; conditions: in vivo; outline: as §2
Mus musculus [11] = assay: Toxicity in C57BL/6J mouse assessed as effect on heart weight at 5 mg/kg, ip treated daily for 7 consecutive days measured after 24 hrs post last dose; assay type: organism-based; conditions: in vivo; outline: as §3
Mus musculus [12] = assay: Toxicity in C57BL/6J mouse assessed as albumin level at 5 mg/kg, ip treated daily for 7 consecutive days measured after 24 hrs post last dose […]; assay type: organism-based; conditions: in vivo; outline: as §2
[13] = Drug distribution in C57BL/6J mouse lung at 5 mg/kg, ip treated daily for 7 consecutive days measured after 24 hrs post last dose by LC/MS/MS analysis; assay type: ADME, organism-based; conditions: in vivo; outline: as §1
Mus musculus [14] = assay: Toxicity in C57BL/6J mouse assessed as effect on brain weight at 5 mg/kg, ip treated daily for 7 consecutive days measured after 24 hrs post last dose; assay type: organism-based; conditions: in vivo; outline: as §3
Mus musculus [15] = assay: Toxicity in C57BL/6J mouse assessed as effect on liver weight at 5 mg/kg, ip treated daily for 7 consecutive days measured after 24 hrs post last dose; assay type: organism-based; conditions: in vivo; outline: as §3
Mus musculus [16] = assay: Toxicity in C57BL/6J mouse assessed as minerals level at 5 mg/kg, ip treated daily for 7 consecutive days measured after 24 hrs post last dose […]; assay type: organism-based; conditions: in vivo; outline: as §2
Mus musculus [17] = assay: Toxicity in C57BL/6J mouse assessed as effect on lung weight at 5 mg/kg, ip treated daily for 7 consecutive days measured after 24 hrs post last dose; assay type: organism-based; conditions: in vivo; outline: as §3
Mus musculus [18] = assay: Toxicity in C57BL/6J mouse assessed as cholestasis level at 5 mg/kg, ip treated daily for 7 consecutive days measured after 24 hrs post last dose […]; assay type: organism-based; conditions: in vivo; outline: as §2
Mus musculus [19] = assay: Toxicity in C57BL/6J mouse assessed as ratio of albumin to globulin level at 5 mg/kg, ip treated daily for 7 consecutive days measured after 24 hrs post last dose […]; assay type: organism-based; conditions: in vivo; outline: as §2
Mus musculus [20] = assay: Toxicity in C57BL/6J mouse assessed as creatine kinase level at 5 mg/kg, ip treated daily for 7 consecutive days measured after 24 hrs post last dose […]; assay type: organism-based; conditions: in vivo; outline: as §2
[21] = biological target: Sodium-dependent serotonin transporter (Homo sapiens, UniProt P31645); assay: Displacement of [3H]Citalopram from human SERT expressed in HEK cells by radioligand binding assay; assay type: cell-based
Chain of Sodium-dependent serotonin transporter (P31645 whole entry): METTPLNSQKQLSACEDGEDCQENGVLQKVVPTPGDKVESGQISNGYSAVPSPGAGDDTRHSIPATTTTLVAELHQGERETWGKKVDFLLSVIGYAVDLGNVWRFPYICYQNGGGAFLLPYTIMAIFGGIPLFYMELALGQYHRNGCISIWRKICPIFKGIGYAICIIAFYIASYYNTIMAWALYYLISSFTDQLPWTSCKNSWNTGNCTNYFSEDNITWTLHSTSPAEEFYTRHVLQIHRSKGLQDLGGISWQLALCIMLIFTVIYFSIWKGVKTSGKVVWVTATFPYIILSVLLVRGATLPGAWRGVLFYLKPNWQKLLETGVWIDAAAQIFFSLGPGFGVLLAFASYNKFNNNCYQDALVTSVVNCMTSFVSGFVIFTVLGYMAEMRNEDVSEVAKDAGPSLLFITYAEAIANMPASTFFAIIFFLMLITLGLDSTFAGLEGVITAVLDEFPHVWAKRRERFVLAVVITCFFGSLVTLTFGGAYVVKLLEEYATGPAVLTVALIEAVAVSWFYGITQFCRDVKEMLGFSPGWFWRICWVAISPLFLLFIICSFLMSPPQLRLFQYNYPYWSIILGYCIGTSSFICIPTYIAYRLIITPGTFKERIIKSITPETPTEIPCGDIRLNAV

Mus musculus [22] = assay: Toxicity in C57BL/6J mouse assessed as total protein level at 5 mg/kg, ip treated daily for 7 consecutive days measured after 24 hrs post last dose […]; assay type: organism-based; conditions: in vivo; outline: as §2
Mus musculus [23] = assay: Toxicity in C57BL/6J mouse assessed as aspartate aminotransferase level at 5 mg/kg, ip treated daily for 7 consecutive days measured after 24 hrs post last dose […]; assay type: organism-based; conditions: in vivo; outline: as §2
[24] = Tmax in C57BL/6J mouse brain at 10 mg/kg, ip treated daily for 7 consecutive days by LC/MS/MS analysis; assay type: ADME, organism-based
[25] = biological target: Alpha-1D adrenergic receptor (Homo sapiens, UniProt P25100); assay: Displacement of [3H]Prazosin from human alpha 1D adrenergic receptor expressed in HEK cells by radioligand binding assay; assay type: cell-based
Chain of Alpha-1D adrenergic receptor (P25100 whole entry): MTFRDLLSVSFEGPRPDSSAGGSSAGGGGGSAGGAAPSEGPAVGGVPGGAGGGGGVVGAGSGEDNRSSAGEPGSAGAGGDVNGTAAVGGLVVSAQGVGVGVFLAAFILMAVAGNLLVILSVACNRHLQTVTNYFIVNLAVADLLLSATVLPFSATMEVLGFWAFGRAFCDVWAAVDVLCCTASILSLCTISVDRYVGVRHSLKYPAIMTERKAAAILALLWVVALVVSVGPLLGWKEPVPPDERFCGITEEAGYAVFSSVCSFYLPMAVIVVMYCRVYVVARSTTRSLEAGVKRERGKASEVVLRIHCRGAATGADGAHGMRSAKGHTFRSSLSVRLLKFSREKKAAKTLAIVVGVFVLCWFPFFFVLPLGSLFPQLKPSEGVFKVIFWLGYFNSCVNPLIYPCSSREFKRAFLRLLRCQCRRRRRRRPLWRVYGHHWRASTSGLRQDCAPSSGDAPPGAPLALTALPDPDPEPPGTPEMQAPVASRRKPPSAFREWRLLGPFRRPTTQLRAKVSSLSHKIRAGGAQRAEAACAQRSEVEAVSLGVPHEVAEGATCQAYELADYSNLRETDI
Outline: (§4)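 Ki values were calculated from the radioligand displacement data.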

[26] = biological target: Alpha-2B adrenergic receptor (Homo sapiens) (UniProt P18089); assay: Displacement of [3H]Rauwolscine from human alpha 2B adrenergic receptor expressed in HEK293T cells by radioligand binding assay relative to control; assay type: cell-based; conditions: concentration not given here
Chain of Alpha-2B adrenergic receptor (Homo sapiens) (P18089 whole entry): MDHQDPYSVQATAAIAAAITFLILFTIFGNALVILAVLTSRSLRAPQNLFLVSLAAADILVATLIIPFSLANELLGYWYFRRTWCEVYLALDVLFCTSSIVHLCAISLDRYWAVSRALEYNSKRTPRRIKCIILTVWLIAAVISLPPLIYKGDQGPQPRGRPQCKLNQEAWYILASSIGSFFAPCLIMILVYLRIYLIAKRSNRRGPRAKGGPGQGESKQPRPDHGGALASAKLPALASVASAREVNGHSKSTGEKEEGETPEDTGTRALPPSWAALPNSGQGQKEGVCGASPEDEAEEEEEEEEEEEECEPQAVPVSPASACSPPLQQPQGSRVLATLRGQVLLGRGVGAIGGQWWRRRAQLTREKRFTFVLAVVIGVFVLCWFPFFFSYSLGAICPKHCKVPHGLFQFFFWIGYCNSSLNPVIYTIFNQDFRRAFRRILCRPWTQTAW

[27] = biological target: T1, Beta-3 adrenergic receptor (Homo sapiens, UniProt P13945); assay: Displacement of [3H]CGP12177 from human beta 3 adrenergic receptor expressed in HEK293FlpIN cells by radioligand binding assay relative to control; assay type: cell-based; conditions: concentration not given here
Target sequence in this assay (P13945 whole entry, looked up): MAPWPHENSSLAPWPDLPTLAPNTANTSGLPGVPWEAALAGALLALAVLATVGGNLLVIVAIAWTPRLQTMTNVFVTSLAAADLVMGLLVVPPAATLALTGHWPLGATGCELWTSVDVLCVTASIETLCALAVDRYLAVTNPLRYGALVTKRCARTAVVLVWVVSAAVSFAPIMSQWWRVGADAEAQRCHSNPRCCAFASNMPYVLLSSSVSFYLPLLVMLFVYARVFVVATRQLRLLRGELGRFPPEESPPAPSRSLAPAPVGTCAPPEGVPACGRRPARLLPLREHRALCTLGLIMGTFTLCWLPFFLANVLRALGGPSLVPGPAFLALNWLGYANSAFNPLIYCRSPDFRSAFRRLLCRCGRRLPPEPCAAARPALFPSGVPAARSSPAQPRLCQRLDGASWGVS

[28] = biological target: Alpha-2B adrenergic receptor (Homo sapiens, UniProt P18089); assay: Displacement of [3H]Rauwolscine from human alpha 2B adrenergic receptor expressed in HEK293T cells by radioligand binding assay; assay type: cell-based; outline: as §4
Chain of Alpha-2B adrenergic receptor (P18089 whole entry): as the sequence (P18089 whole entry) above

[29] = biological target: Alpha-1D adrenergic receptor (Homo sapiens) (UniProt P25100); assay: Displacement of [3H]Prazosin from human alpha 1D adrenergic receptor expressed in HEK cells by radioligand binding assay relative to control; assay type: cell-based; conditions: concentration not given here
Chain of Alpha-1D adrenergic receptor (Homo sapiens) (P25100 whole entry): as the sequence (P25100 whole entry) above

[30] = biological target: T1, Beta-3 adrenergic receptor; assay: Displacement of [3H]CGP12177 from human beta 3 adrenergic receptor expressed in HEK293FlpIN cells by radioligand binding assay; assay type: cell-based; outline: as §4
Target sequence in this assay (P13945 whole entry): as the sequence (P13945 whole entry, looked up) above

[31] = biological target: Alpha-2C adrenergic receptor (Homo sapiens, UniProt P18825); assay: Displacement of [3H]Rauwolscine from human alpha 2C adrenergic receptor expressed in MDCK cells by radioligand binding assay; assay type: cell-based; outline: as §4
Chain of Alpha-2C adrenergic receptor (P18825 whole entry): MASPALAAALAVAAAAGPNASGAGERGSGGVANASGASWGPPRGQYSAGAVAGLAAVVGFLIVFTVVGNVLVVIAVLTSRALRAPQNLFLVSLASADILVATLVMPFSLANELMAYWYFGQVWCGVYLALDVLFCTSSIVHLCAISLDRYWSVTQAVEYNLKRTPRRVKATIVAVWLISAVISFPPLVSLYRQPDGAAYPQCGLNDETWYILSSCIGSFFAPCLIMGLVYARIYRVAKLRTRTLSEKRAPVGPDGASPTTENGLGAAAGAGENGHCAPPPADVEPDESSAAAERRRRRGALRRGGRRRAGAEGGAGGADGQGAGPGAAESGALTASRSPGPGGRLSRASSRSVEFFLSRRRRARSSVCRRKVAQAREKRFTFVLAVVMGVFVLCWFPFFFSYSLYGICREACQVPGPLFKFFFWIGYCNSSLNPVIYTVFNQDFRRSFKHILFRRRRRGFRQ

[32] = biological target: Alpha-2C adrenergic receptor (Homo sapiens) (UniProt P18825); assay: Displacement of [3H]Rauwolscine from human alpha 2C adrenergic receptor expressed in MDCK cells by radioligand binding assay relative to control; assay type: cell-based; conditions: concentration not given here
Chain of Alpha-2C adrenergic receptor (Homo sapiens) (P18825 whole entry): as above

Row | Compound | Drug uptake [1] | Activity (Mus musculus [2]) | Drug uptake [3] | Activity (Mus musculus [4]) | Activity (Mus musculus [5]) | Activity (Mus musculus [6]) | Activity (Mus musculus [7]) | Activity (Mus musculus [8]) | Activity (Mus musculus [9]) | Activity (Mus musculus [10]) | Activity (Mus musculus [11]) | Activity (Mus musculus [12]) | Drug uptake [13] | Activity (Mus musculus [14]) | Activity (Mus musculus [15]) | Activity (Mus musculus [16]) | Activity (Mus musculus [17]) | Activity (Mus musculus [18]) | Activity (Mus musculus [19]) | Ki [21] | further results
1 | OC1(c2ccc(Cl)c(C(F)(F)F)c2)CCN(CCCCC(c2ccc(F)cc2)c2ccc(F)cc2)CC1 | Active | Non-Toxic | Active | Non-Toxic | Non-Toxic | Non-Toxic | Non-Toxic | Non-Toxic | Non-Toxic | Non-Toxic | Non-Toxic | Non-Toxic | Active | Non-Toxic | Non-Toxic | Non-Toxic | Non-Toxic | Non-Toxic | Non-Toxic | 428 nM | Activity (Mus musculus [20]): Non-Toxic; Activity (Mus musculus [22]): Non-Toxic; Activity (Mus musculus [23]): Non-Toxic
2 | COc1ccc(N(CCCCN2CCC(O)(c3ccc(Cl)c(C(F)(F)F)c3)CC2)c2ccc(OC)cc2)cc1 | Active | Non-Toxic | Active | Non-Toxic | Non-Toxic | Non-Toxic | Non-Toxic | Non-Toxic | Non-Toxic | Non-Toxic | Non-Toxic | Non-Toxic | Active | Non-Toxic | Non-Toxic | Non-Toxic | Non-Toxic | Non-Toxic | Non-Toxic | 1310 nM | Tmax [24]: 6 h; Activity (Mus musculus [20]): Non-Toxic; Activity (Mus musculus [22]): Non-Toxic; Activity (Mus musculus [23]): Non-Toxic
3 | OC1(c2ccc(Cl)c(C(F)(F)F)c2)CCN(CCCC(c2ccccc2)c2ccccc2)CC1 | – | – | – | – | – | – | – | – | – | – | – | – | – | – | – | – | – | – | – | 1180 nM | –
4 | OC1(c2ccc(Cl)c(C(F)(F)F)c2)CCN(CCCCN(c2ccc(F)cc2)c2ccc(F)cc2)CC1 | – | – | – | – | – | – | – | – | – | – | – | – | – | – | – | – | – | – | – | 10000 nM | –
5 | OC1(c2ccc(Cl)c(C(F)(F)F)c2)CCN(CCCN(c2ccc(F)cc2)c2ccc(F)cc2)CC1 | – | – | – | – | – | – | – | – | – | – | – | – | – | – | – | – | – | – | – | 903 nM | –
6 | OC1(c2ccc(Cl)c(C(F)(F)F)c2)CCN(CCCC(c2ccc(F)cc2)c2ccc(F)cc2)CC1 [PENFLURIDOL] | Active | – | – | Toxic | – | – | – | – | – | – | – | – | Active | – | – | – | – | – | – | – | Ki [25]: 602 nM; inhibition [26]: 95.6%; inhibition [27]: 94%; Ki [28]: 401 nM; inhibition [29]: 95.7%; Ki [30]: 515 nM; Ki [31]: 445 nM; inhibition [32]: 100%
